The subject of data set [1] is Staphylococcus aureus. Briefly: Effect on cell growth of Staphylococcus aureus subsp. aureus USA300 at 150 ug/ml. It counts as organism-based. The gist of the method: (§1)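 Overnight culture diluted 1:1000 in TSB, grown to A600 0.6-0.8, then diluted 1:400 in TSB. Aliquots incubated with the compound at a range of concentrations. A600 read every 1 hr for 24 hr to build growth curves. Technical triplicates per point; three independent experiments.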

The subject of data set [2] is Sortase A (Staphylococcus aureus), Q9S446 [UNDEFINED MUTATION]. The data set is described as follows: Reversible inhibition of Staphylococcus aureus SrtA delta N24 mutant expressed in Escherichia coli BL21 (DE3) assessed as reduction in IsdA (64 to 323 residues) transpeptidation incubated for 20 mins followed by 10 fold compound dilution by SDS-PAGE analysis.
For data set [3], the target named is T1, Sortase A (Staphylococcus aureus, UniProt Q9S446, DELTAN24). The data set is described as follows: Inhibition of Staphylococcus aureus SrtA delta N24 mutant expressed in Escherichia coli BL21 (DE3) using Abz-LPATG-Dnp substrate incubated for 20 mins by FRET-based assay. The gist of the method: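 His-tagged SrtAΔN24 (1 µM) was preincubated 20 min at rt with compound (0.2–100 µM) in 50 mM Tris-HCl pH 7.5, 150 mM NaCl, 5 mM CaCl2. Abz-LPATG-Dnp was added at 10 µM and fluorescence (ex 309 / em 420 nm) was read each minute for 20 min. IC50 came from a sigmoidal fit. Technical triplicates, three independent experiments.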

Data set [4] concerns Sortase A (Staphylococcus aureus), Q9S446 [UNDEFINED MUTATION]. Briefly: Inhibition of SrtA delta N24 mutant in Staphylococcus aureus subsp. aureus str. Newman reduction in abundance of anchored SpA by FITC-labeled human IgG fluorescence based assay. The essentials:
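Newman wild type and ΔsrtA were diluted 1:1000 in TSB and grown at 37 °C with inhibitor until A600 reached 1.0. Cells were PBS-washed, labelled with FITC-human IgG for 30 min at rt, and washed again before fluorescence was read. Triplicate wells, three independent experiments, unpaired two-tailed t-test.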

For data set [5], the system named is Staphylococcus aureus. The data set is described as follows: Antibacterial activity against Staphylococcus aureus subsp. aureus str. Newman assessed as reduction in bacterial growth at 200 uM incubated for 24 hrs. It counts as functional, organism-based. The essentials:
as §1

A short description of data set [6]: Solubility in PBS in presence of 1% DMSO by LC/MS analysis. The note with it: PBS with 1% DMSO. It counts as physicochemical.
Data set [7] relates to Sortase A (Staphylococcus aureus), Q9S446 [UNDEFINED MUTATION]. The data set is described as follows: Inhibition of SrtA delta N24 mutant in Staphylococcus aureus subsp. aureus str. Newman reduction in abundance of anchored SpA at 50 to 200 uM by Western blot analysis. The gist of the method:
(§2)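 Newman was diluted 1:1000 and grown at 37 °C with inhibitor to A600 3.0. Cells were PBS-washed and digested with lysozyme for 30 min at 37 °C. Protoplasts were removed and the supernatant (cell wall fraction) was separated by SDS-PAGE and immunoblotted for SpA, with ClpP as the loading control. Three independent experiments.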
For orientation: In western blotting, separated proteins are transferred to a membrane and probed.

The test system is the same in data set [8]. Briefly: Covalent binding affinity to Staphylococcus aureus SrtA delta N24 mutant assessed as induction of m/z shift incubated for 12 hrs by ESI-LC/MS analysis. The essentials:
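His-tagged SrtAΔN24 preincubated 12 hr with or without a 10-fold excess of compound. Diluted in 50% acetonitrile / 0.2% formic acid, run on a C8 column with a 10–90% acetonitrile gradient over 11 min, then ESI-TOF MS. MTSET served as the covalent reference.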

Data set [9] deals with Staphylococcus aureus. Briefly: Antibacterial activity against Staphylococcus aureus subsp. aureus str. Newman assessed as reduction in bacterial growth incubated for 24 hrs. It counts as functional. The gist of the method:
as §1

In data set [10] the test system is Staphylococcus aureus. Briefly: Antibacterial activity against Staphylococcus aureus subsp. aureus USA300 infected in BALB/c mouse model of systemic infection assessed as prolongation of time to death at 40 mg/kg/day, ip for 10 days. The data set is classed as functional, organism-based. The gist of the method:
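BALB/c females, 6 weeks old, n = 10. USA300 grown 3 hr at 37 °C from a 1:1,000 dilution of overnight culture, washed, suspended in PBS. Compound suspended in ddH2O with 4% Tween 80 and 4% DMSO, given i.p. at 40 mg/kg every 24 hr; saline placebo. Mice challenged periorbitally 4 hr after the first dose. Survival followed over 10 days.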

Data set [11] has as its target T1, Sortase A. Briefly: Inhibition of Staphylococcus aureus SrtA delta N24 mutant expressed in Escherichia coli BL21 (DE3) assessed as reduction in IsdA (64 to 323 residues) transpeptidation incubated for 20 mins by SDS-PAGE analysis. The gist of the method:
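His-tagged SrtAΔN24 (100 µg) was preincubated 20 min at rt with compound (1–25 µM) in 50 mM Tris-HCl pH 7.5, 150 mM NaCl, 5 mM CaCl2. IsdA64-323 (150 µg) and 3 mM Gly3 were then added for 1.5 hr at 37 °C. […] Three independent experiments.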

The subject of data set [12] is Sortase A (Staphylococcus aureus), Q9S446 [UNDEFINED MUTATION]. Briefly: Time dependent inhibition of Staphylococcus aureus SrtA delta N24 mutant expressed in Escherichia coli BL21 (DE3) assessed as reduction in IsdA (64 to 323 residues) transpeptidation by SDS-PAGE analysis.
Data set [13] can be described thus: Cmax in mouse at 10 mg/kg, ip administered as single dose. The data set is classed as ADME, organism-based. On the set-up: dose 10 mg/kg, route intraperitoneal. The note with it: in vivo.
The test system of data set [14] is Sortase A (Staphylococcus aureus), Q9S446 [UNDEFINED MUTATION]. Briefly: Effect on structural folding of Staphylococcus aureus SrtA delta N24 mutant expressed in Escherichia coli BL21 (DE3 assessed as induction of gross structural perturbations by CD spectroscopy. The gist of the method: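 SrtAΔN24 at 10 µM was incubated with compound dissolved in methanol, and CD spectra were recorded. Two independent experiments.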

Data set [15] relates to Staphylococcus aureus. The data set is described as follows: Antibacterial activity against Staphylococcus aureus subsp. aureus USA300 infected in BALB/c mouse model of systemic infection assessed as mouse survival at 40 mg/kg/day, ip for 10 days. The note with it: 240 h. It counts as functional. The gist of the method:
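BALB/c females, 6 weeks old, n = 10. Drug suspended in ddH2O with 4% Tween 80 and 4% DMSO, given i.p. at 40 mg/kg every 24 hr. Saline was the placebo. Challenge by periorbital injection of USA300 4 hr after the first dose, about 1 × 10^8 CFU (lethal). Survival was followed for 10 days.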

Data set [16] concerns Staphylococcus aureus. Briefly: Antibiofilm activity against Staphylococcus aureus subsp. aureus str. Newman assessed as reduction in biofilm biomass at 25 to 100 uM incubated for 18 hrs by Crystal violet staining assay. It counts as functional, organism-based. The gist of the method: (§3)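 Overnight culture diluted 1:100 in TSB, plated in quadruplicate with inhibitor, and held static at 37 °C for 18 hr. Wells rinsed with PBS, and the dried, fixed biofilm stained with 0.1% crystal violet for 15 min. Stain dissolved in 30% acetic acid and absorbance read at 595 nm. Three independent experiments.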

For data set [17], the system named is Staphylococcus aureus. The data set is described as follows: Antibiofilm activity against Staphylococcus aureus subsp. aureus USA300 assessed as reduction in biofilm formation at 25 to 100 uM incubated for 18 hrs by Crystal violet staining assay. It counts as functional, organism-based. The essentials:
as §3

For data set [18], the system named is Sortase A (Staphylococcus aureus), Q9S446 [UNDEFINED MUTATION]. The data set is described as follows: Inhibition of Staphylococcus aureus SrtA delta N24 mutant expressed in Escherichia coli BL21 (DE3) using Abz-LPATG-Dnp substrate incubated for 20 mins in presence of 0.01% v/v Triton X-100 by FRET-based assay.
For data set [19] the test system is unchanged. The data set is described as follows: Binding affinity to Staphylococcus aureus SrtA delta N24 mutant expressed in Escherichia coli BL21 (DE3 assessed as attenuation of NMR signals by CPMG-NMR analysis. The essentials:
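NMR titration in 20 mM sodium phosphate pH 7.4, 100 mM NaCl, 2% DMSO, at 25 °C on a 600 MHz spectrometer with a cryoprobe.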

Data set [20] shares this test system. Briefly: Inhibition of SrtA delta N24 mutant in Staphylococcus aureus subsp. aureus str. Newman reduction in abundance of anchored SpA by Western blot analysis. The gist of the method:
as §2

Data set [21] has the same test system. Briefly: Covalent inhibition of Staphylococcus aureus SrtA delta N24 mutant expressed in Escherichia coli BL21 (DE3) assessed as reduction in IsdA (64 to 323 residues) transpeptidation incubated for 20 mins followed by 10 fold compound dilution by SDS-PAGE analysis.

Structures are written as SMILES. Activity calls are given as the source filed them. No cut-off for these calls is given here.

As usually defined, the IC50 is the midpoint of a concentration-inhibition curve. For orientation: solubility means the dissolved amount per volume that the medium holds. One may read the MIC as the least concentration at which growth counts as inhibited. As a reminder, the Cmax is the highest concentration seen after dosing. For `O=c1sn(-c2cccc3ccccc23)c(=O)n1Cc1ccccc1` [TIDEGLUSIB], in data set [1], the Activity entry is on record as “Non-Toxic”. Besides, the inhibition result in data set [2], in data set [5], in data set [7] and in data set [18] was “Active” in each case. In addition, the concentration for half-maximal inhibition (IC50) was found to be 600 nM in data set [3] and 5900 nM in [11]. Further, the inhibition entry in data set [4] is “Dose-dependent effect”. Besides, the solubility in data set [6] came to 11 µg/mL. The outcome in [8] and in data set [14] was inactive. The MIC in data set [9] was > 100 µg/mL. In addition, the result in [10], in data set [16] and in data set [17] was Active. Moreover, the TDI entry in data set [12] is “inactive”. This compound also had a maximum concentration (Cmax) in [13] of 137 ng/mL. In addition, the survival at 40 mg/kg/day in data set [15] amounted to 40%.

As to `Cc1noc(C)c1-n1sc(=O)n(Cc2ccccc2)c1=O`, the inhibition result in data set [2] and in data set [18] was “Active” in each case. The figures for the IC50 in data set [3] and in [11] were 800 nM and 4600 nM, respectively. Further, the inhibition entry in data set [4] is “Dose-dependent effect”. Moreover, the solubility in data set [6] came to 144 µg/mL. The outcome in [8] and in [14] was inactive. The MIC in data set [9] is > 100 µg/mL. The TDI entry in [12] was “inactive”. Moreover, the result in data set [16] was Active. In addition, the Activity entry in data set [19] was “Dose-dependent effect”.

In the case of `C[N+](C)(C)CCSS(C)(=O)=O`, the inhibition entry in data set [4], in data set [20] and in data set [21] was “Active” each time. In addition, the Activity in data set [8] was 120 Da.

The values above are taken from ChEMBL document CHEMBL4619779, “Tideglusib and Its Analogues As Inhibitors of Staphylococcus aureus SrtA” (J Med Chem, 2020).
